In ChEMBL document CHEMBL1123959, “Orally active hydroxamic acid inhibitors of leukotriene biosynthesis” (J Med Chem, 1988):

Tests used:
[1] = biological target: T1, Polyunsaturated fatty acid 5-lipoxygenase (Rattus norvegicus, UniProt P12527); assay: In vitro inhibition of 5-lipoxygenase in RBL-1 cells; format: cell-based
T1 sequence (P12527 whole entry): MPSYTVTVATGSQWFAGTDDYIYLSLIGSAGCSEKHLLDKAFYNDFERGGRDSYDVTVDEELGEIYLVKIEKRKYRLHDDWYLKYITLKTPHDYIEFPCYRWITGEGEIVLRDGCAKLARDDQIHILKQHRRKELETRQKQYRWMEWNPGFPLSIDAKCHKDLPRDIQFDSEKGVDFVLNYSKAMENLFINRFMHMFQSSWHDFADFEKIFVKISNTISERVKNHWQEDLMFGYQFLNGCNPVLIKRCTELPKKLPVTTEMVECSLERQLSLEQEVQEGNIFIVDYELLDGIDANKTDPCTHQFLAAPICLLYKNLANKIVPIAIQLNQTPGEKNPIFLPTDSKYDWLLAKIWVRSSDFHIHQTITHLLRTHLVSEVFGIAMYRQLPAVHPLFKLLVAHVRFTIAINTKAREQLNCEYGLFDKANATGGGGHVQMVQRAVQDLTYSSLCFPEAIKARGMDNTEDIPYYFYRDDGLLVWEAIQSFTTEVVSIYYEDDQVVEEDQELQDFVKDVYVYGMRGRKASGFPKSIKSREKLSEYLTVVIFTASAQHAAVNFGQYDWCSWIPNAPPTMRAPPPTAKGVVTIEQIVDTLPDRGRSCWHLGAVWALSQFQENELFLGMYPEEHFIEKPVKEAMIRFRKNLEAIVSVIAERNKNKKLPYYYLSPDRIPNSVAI
Outline: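 The enzyme was 5-lipoxygenase in the 2000g supernatant of RBL-1 cell homogenate. IC50 is reported with 95% confidence limits.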

Rattus norvegicus [2] = species: Rattus norvegicus; assay: Effective dosage to inhibit leukotriene biosynthesis in rat peritoneal anaphylaxis model; format: functional
Outline: (§1)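 Rats were primed ip with rabbit antibody to bovine serum albumin and challenged ip with BSA 3 h later. Inhibitors were given orally by gavage 1 h before challenge. Rats were killed 15 min after challenge, and peritoneal fluid leukotrienes were measured by radioimmunoassay. ED50 is given with 95% confidence limits. Percent inhibition at a fixed dose is the mean ± SEM (n = 8).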

Rattus norvegicus [3] = assay: Plasma concentration after 1 hr of peroral administration at 100 mg/kg was determined in rats; format: functional, organism-based; set-up: dose 100 mg/kg
Outline: (§2)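 Rats received 100 mg/kg orally by gavage. Blood was drawn from a lateral tail vein at the set times, and plasma was separated by centrifugation. Proteins were precipitated with methanol, and compound was quantified by HPLC with UV detection at its absorbance maximum. Values are the average of two determinations ± range.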

Rattus norvegicus [4] = assay: Plasma concentration after 3h of peroral administration at 100 mg/kg was determined in rats; format: functional, organism-based; set-up: dose 100 mg/kg; outline: as §2
Rattus norvegicus [5] = assay: Plasma concentration after 6 hr of peroral administration at 100 mg/kg was determined in rats; format: functional, organism-based; set-up: dose 100 mg/kg; outline: as §2
Rattus norvegicus [6] = assay: Percentage inhibition of leukotriene biosynthesis in rat peritoneal anaphylaxis model at 100 mg/kg; format: functional; outline: as §1

| Compound | IC50 [1] | ED50 (Rattus norvegicus [2]) | Plasma concentration (Rattus norvegicus [3]) | Plasma concentration (Rattus norvegicus [4]) | Plasma concentration (Rattus norvegicus [5]) | inhibition in vivo at 100 mg/kg (Rattus norvegicus [6]) |
| --- | --- | --- | --- | --- | --- | --- |
| CC(=O)N(O)C(C)c1ccc2ccccc2c1 (stereo not drawn) | 540 nM | 19 mg/kg | 91 µM | 26 µM | 33 µM | – |
| CCCCOc1ccc(C(C)C(=O)N(C)O)cc1 (stereo not drawn) | 780 nM | – | 58 µM | 7.3 µM | 3.2 µM | 62% |
| CC(C(=O)N(C)O)c1ccc2ccccc2c1 (stereo not drawn) | 590 nM | – | 37 µM | 13 µM | 1.4 µM | – |
| CCCCOc1ccc(C(C)N(O)C(C)=O)cc1 (stereo not drawn) | 790 nM | 17 mg/kg | 92 µM | 71 µM | 13 µM | – |
| CC(C(=O)N(C)O)c1ccc(OCc2ccccc2)cc1 (stereo not drawn) | – | 40 mg/kg | 8 µM | 5.8 µM | 3.8 µM | – |

Now from value to compound, other results behind:

| IC50 [1] | Compound | ED50 (Rattus norvegicus [2]) | Plasma concentration (Rattus norvegicus [3]) | Plasma concentration (Rattus norvegicus [4]) | Plasma concentration (Rattus norvegicus [5]) | inhibition in vivo at 100 mg/kg (Rattus norvegicus [6]) |
| --- | --- | --- | --- | --- | --- | --- |
| 420 nM | CC(=O)N(O)C(C)c1ccc(CC(C)C)cc1 (stereo not drawn) | 24 mg/kg | 21 µM | 10 µM | 5 µM | – |
| 370 nM | CC(=O)N(O)C(C)c1ccc(OCc2ccccc2)cc1 (stereo not drawn) | 8 mg/kg | 110 µM | 140 µM | 95 µM | – |
| 290 nM | CC(C)Cc1ccc(C(C)C(=O)N(C)O)cc1 (stereo not drawn) | – | < 9 µM | < 9 µM | < 9 µM | 65% |
